{"source": "ChEMBL document CHEMBL5338733", "about": "“Heterobifunctional Ligase Recruiters Enable pan-Degradation of Inhibitor of Apoptosis Proteins” (J Med Chem, 2023)", "type_in_all_cases": "cell-based", "key": {"[1]": {"biological_target": "T1, Protein cereblon/E3 ubiquitin-protein ligase XIAP (Homo sapiens) (UniProt P98170+Q96SW2)", "T1 sequence (P98170 whole entry, looked up)": "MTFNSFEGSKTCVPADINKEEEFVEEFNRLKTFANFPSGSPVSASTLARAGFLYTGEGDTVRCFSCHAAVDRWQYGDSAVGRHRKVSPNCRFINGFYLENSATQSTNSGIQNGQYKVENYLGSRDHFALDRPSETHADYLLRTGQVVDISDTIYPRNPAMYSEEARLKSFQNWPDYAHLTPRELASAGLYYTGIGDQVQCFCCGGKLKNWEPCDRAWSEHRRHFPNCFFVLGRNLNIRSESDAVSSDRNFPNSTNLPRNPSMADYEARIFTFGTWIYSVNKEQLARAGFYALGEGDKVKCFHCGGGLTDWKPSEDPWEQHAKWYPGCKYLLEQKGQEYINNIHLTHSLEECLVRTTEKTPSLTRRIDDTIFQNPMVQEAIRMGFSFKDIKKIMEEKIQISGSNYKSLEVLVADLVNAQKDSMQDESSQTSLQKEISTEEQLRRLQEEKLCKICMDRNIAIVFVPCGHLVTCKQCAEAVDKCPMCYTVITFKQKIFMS", "T1 sequence (Q96SW2 whole entry, looked up)": "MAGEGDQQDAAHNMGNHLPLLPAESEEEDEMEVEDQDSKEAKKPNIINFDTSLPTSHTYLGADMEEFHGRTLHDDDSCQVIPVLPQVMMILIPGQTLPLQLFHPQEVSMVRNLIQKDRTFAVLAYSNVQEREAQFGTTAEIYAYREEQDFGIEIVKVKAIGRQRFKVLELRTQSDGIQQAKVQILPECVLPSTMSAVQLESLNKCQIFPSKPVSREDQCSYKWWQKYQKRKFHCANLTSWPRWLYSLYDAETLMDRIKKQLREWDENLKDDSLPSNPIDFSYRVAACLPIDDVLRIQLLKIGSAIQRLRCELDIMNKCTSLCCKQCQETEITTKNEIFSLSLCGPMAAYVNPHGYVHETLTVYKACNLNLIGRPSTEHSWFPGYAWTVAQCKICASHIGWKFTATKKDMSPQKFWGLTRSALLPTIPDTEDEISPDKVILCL", "assay": "PROTAC activity at CRBN/IAP in human MM1.S cells assessed as induction of XIAP degradation incubated for 16 hrs by western blot analysis", "details": "dose 0.0001-1 µM", "procedure,_shortened": "(§1)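 MM.1S cells treated 16 h at the stated concentration. Lysed, run on SDS-PAGE and transferred to PVDF. Probed with primary antibodies overnight at 4 °C, then HRP secondaries, with ECL detection. Band densitometry normalized to loading control and to DMSO-treated cells. Averages of at least three independent experiments.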"}, "[2]": {"biological_target": "T2, Protein cereblon/Baculoviral IAP repeat-containing protein 3 (Homo sapiens) (UniProt Q13489+Q96SW2)", "T2 sequence (Q13489 whole entry, looked up)": "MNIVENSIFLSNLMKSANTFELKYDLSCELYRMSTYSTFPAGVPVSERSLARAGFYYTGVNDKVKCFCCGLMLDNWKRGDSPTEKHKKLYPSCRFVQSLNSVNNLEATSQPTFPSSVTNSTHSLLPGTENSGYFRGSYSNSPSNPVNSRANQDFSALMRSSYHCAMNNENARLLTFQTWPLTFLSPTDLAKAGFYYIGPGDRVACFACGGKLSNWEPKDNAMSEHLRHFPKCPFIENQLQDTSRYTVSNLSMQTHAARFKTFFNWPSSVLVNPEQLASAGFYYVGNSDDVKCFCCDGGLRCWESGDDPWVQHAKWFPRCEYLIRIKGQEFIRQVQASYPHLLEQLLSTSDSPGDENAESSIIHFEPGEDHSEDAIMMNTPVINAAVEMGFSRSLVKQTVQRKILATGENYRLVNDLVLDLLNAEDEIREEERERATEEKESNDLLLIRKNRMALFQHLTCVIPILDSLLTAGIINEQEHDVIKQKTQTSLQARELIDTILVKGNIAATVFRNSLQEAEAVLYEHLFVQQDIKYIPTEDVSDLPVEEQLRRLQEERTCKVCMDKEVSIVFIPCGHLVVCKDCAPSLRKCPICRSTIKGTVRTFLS", "T2 sequence (Q96SW2 whole entry, looked up)": "as the sequence (Q96SW2 whole entry, looked up) above", "assay": "PROTAC activity at CRBN/IAP in human MM1.S cells assessed as induction of cIAP2 degradation pretreated for 1 hr with ubiquitin-activating inhibitor, MLN7243 followed by incubation with drug for 3 hrs by western blot analysis"}, "[3]": {"biological_target": "T3, Protein cereblon/Baculoviral IAP repeat-containing protein 2 (Homo sapiens) (UniProt Q13490+Q96SW2)", "T3 sequence (Q13490 whole entry, looked up)": "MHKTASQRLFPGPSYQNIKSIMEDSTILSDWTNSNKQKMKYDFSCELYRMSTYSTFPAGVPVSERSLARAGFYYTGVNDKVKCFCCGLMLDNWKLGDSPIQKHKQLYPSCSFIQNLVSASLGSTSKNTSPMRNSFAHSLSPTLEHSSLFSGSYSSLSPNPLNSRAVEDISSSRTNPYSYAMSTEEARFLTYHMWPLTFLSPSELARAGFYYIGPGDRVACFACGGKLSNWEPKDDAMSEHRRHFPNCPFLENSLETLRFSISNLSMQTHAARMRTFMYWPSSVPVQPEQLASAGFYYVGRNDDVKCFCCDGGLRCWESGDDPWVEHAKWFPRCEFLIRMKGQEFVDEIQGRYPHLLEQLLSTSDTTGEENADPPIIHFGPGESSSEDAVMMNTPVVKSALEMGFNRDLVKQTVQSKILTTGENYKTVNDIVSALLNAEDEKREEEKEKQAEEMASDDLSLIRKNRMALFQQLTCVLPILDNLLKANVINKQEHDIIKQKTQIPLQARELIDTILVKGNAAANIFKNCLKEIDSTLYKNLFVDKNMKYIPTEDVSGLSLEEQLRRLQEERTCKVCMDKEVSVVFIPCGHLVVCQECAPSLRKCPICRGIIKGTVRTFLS", "T3 sequence (Q96SW2 whole entry, looked up)": "as the sequence (Q96SW2 whole entry, looked up) above", "assay": "PROTAC activity at CRBN/IAP in human MM1.S cells assessed as induction of cIAP1 degradation incubated for 16 hrs by western blot analysis", "details": "dose 0.0001-1 µM", "procedure,_shortened": "as §1"}, "[4]": {"biological_target": "T3, Protein cereblon/Baculoviral IAP repeat-containing protein 2 (Homo sapiens)", "assay": "PROTAC activity at CRBN/IAP in human MM1.S cells assessed as induction of cIAP1 degradation pretreated for 1 hr with proteasome inhibitor, MG132 followed by incubation with drug for 3 hrs by western blot analysis"}, "[5]": {"biological_target": "T1, Protein cereblon/E3 ubiquitin-protein ligase XIAP (Homo sapiens)", "assay": "PROTAC activity at CRBN/IAP in human MM1.S cells assessed as induction of XIAP degradation pretreated for 1 hr with proteasome inhibitor, MG132 followed by incubation with drug for 3 hrs by western blot analysis"}, "[6]": {"biological_target": "T2, Protein cereblon/Baculoviral IAP repeat-containing protein 3 (Homo sapiens)", "assay": "PROTAC activity at CRBN/IAP in human MM1.S cells assessed as induction of cIAP2 degradation pretreated for 1 hr with proteasome inhibitor, MG132 followed by incubation with drug for 3 hrs by western blot analysis"}, "[7]": {"biological_target": "T1, Protein cereblon/E3 ubiquitin-protein ligase XIAP (Homo sapiens)", "assay": "PROTAC activity at CRBN/IAP in human MM1.S cells assessed as induction of XIAP degradation pretreated for 1 hr with ubiquitin-activating inhibitor, MLN7243 followed by incubation with drug for 3 hrs by western blot analysis"}, "[8]": {"biological_target": "T3, Protein cereblon/Baculoviral IAP repeat-containing protein 2 (Homo sapiens)", "assay": "PROTAC activity at CRBN/IAP in human MM1.S cells assessed as induction of cIAP1 degradation at 0.1 uM incubated for 3 hrs by western blot analysis", "procedure,_shortened": "(§2)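 MM.1S cells treated with 0.1 μM compound for 3 h. Western blotting of lysates on PVDF with HRP/ECL detection.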"}, "[9]": {"biological_target": "T1, Protein cereblon/E3 ubiquitin-protein ligase XIAP (Homo sapiens)", "assay": "PROTAC activity at CRBN/IAP in human MM1.S cells assessed as induction of XIAP degradation at 0.1 uM by western blot analysis", "details": "time 3-96 hrs, TDE = time-dependent effect"}, "[10]": {"biological_target": "T3, Protein cereblon/Baculoviral IAP repeat-containing protein 2 (Homo sapiens)", "assay": "PROTAC activity at CRBN/IAP in human MM1.S cells assessed as induction of cIAP1 degradation pretreated for 1 hr with ubiquitin-activating inhibitor, MLN7243 followed by incubation with drug for 3 hrs by western blot analysis"}, "[11]": {"biological_target": "T1, Protein cereblon/E3 ubiquitin-protein ligase XIAP (Homo sapiens)", "assay": "PROTAC activity at CRBN/IAP in human MM1.S cells assessed as induction of XIAP degradation at 10 nM incubated for 16 hrs by western blot analysis"}, "[12]": {"biological_target": "T3, Protein cereblon/Baculoviral IAP repeat-containing protein 2 (Homo sapiens)", "assay": "PROTAC activity at CRBN/IAP in human MM1.S cells assessed as induction of cIAP1 degradation at 0.1 uM by western blot analysis", "details": "time 3-96 hrs, TDE = time-dependent effect", "procedure,_shortened": "as §1"}, "[13]": {"biological_target": "T2, Protein cereblon/Baculoviral IAP repeat-containing protein 3 (Homo sapiens)", "assay": "PROTAC activity at CRBN/IAP in human MM1.S cells assessed as induction of cIAP2 degradation at 0.1 uM incubated for 3 hrs by western blot analysis", "procedure,_shortened": "as §2"}, "[14]": {"biological_target": "T1, Protein cereblon/E3 ubiquitin-protein ligase XIAP (Homo sapiens)", "assay": "PROTAC activity at CRBN/IAP in human MM1.S cells assessed as induction of XIAP degradation at 0.1 uM incubated for 3 hrs by western blot analysis", "procedure,_shortened": "as §2"}, "[15]": {"biological_target": "Protein cereblon/Zinc finger protein Aiolos (Homo sapiens) (UniProt Q96SW2+Q9UKT9)", "sequence (Q96SW2 whole entry, looked up)": "as above", "sequence (Q9UKT9 whole entry, looked up)": "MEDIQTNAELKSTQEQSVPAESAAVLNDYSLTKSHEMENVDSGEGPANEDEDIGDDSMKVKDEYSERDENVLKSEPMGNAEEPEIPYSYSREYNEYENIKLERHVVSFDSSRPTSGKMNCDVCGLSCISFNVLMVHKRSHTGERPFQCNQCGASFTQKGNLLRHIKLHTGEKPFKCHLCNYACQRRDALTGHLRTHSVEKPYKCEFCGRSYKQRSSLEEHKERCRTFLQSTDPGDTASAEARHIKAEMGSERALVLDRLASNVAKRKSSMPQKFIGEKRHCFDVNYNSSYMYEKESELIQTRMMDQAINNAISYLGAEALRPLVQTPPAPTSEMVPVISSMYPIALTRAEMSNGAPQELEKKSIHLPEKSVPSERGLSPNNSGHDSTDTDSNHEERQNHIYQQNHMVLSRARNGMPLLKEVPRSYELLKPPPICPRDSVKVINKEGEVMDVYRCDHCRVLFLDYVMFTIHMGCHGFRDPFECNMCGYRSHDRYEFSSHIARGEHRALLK", "assay": "PROTAC activity at CRBN/IKZF3 in human MM1.S cells assessed as induction of IKZF3 degradation at 1 uM incubated for 16 hrs by western blot analysis", "procedure,_shortened": "as §1"}, "[16]": {"biological_target": "T1, Protein cereblon/E3 ubiquitin-protein ligase XIAP (Homo sapiens)", "assay": "PROTAC activity at CRBN/IAP in human MM1.S cells assessed as induction of XIAP degradation at 0.1 uM incubated for 3 hrs by diaPASEF-based proteomics analysis", "procedure,_shortened": "(§3)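 MM.1S cells exposed to DMSO or 0.1 μM compound for 3 h, then washed with PBS and snap-frozen. Lysed in 8 M urea/EPPS pH 8.5 buffer. 50 μg protein reduced, alkylated, precipitated, then digested with LysC and trypsin. Analysed by diaPASEF on timsTOF Pro2. Missing values imputed from a Gaussian distribution; log2 fold change versus DMSO with limma statistics.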"}, "[17]": {"biological_target": "T2, Protein cereblon/Baculoviral IAP repeat-containing protein 3 (Homo sapiens)", "assay": "PROTAC activity at CRBN/IAP in human MM1.S cells assessed as induction of cIAP2 degradation at 0.1 uM by western blot analysis", "details": "time 3-96 hrs, TDE = time-dependent effect", "procedure,_shortened": "as §1"}, "[18]": {"biological_target": "T2, Protein cereblon/Baculoviral IAP repeat-containing protein 3 (Homo sapiens)", "assay": "PROTAC activity at CRBN/IAP in human MM1.S cells assessed as induction of cIAP2 degradation incubated for 16 hrs by western blot analysis", "details": "dose 0.0001-1 µM", "procedure,_shortened": "as §1"}, "[19]": {"biological_target": "T3, Protein cereblon/Baculoviral IAP repeat-containing protein 2 (Homo sapiens)", "assay": "PROTAC activity at CRBN/IAP in human MM1.S cells assessed as induction of cIAP1 degradation at 10 nM incubated for 16 hrs by western blot analysis", "procedure,_shortened": "as §1"}, "[20]": {"biological_target": "T3, Protein cereblon/Baculoviral IAP repeat-containing protein 2 (Homo sapiens)", "assay": "PROTAC activity at CRBN/IAP in human MM1.S cells assessed as induction of cIAP1 degradation at 100 nM incubated for 3 hrs by diaPASEF-based analysis", "procedure,_shortened": "as §3"}}, "note": "The source made the active and inactive calls. No cut-off for these calls is given here.", "data": [{"smiles": "CN[C@@H](C)C(=O)N[C@H](C(=O)N1C[C@@H](Oc2cccc(OCCOCCCCCCOCCCCCCNc3cccc4c3C(=O)N(C3CCC(=O)NC3=O)C4=O)c2)C[C@H]1C(=O)N[C@@H]1CCCc2ccccc21)C1CCCCC1", "note": "(stereo not given in full)", "values": [{"measurement": "Activity", "setting": "[1]", "value": "Dose-Dependent Effect"}, {"measurement": "Activity", "setting": "[2]", "value": "inactive"}, {"measurement": "Activity", "setting": "[3]", "value": "Dose-Dependent Effect"}, {"measurement": "Activity", "setting": "[4]", "value": "inactive"}, {"measurement": "Activity", "setting": "[5]", "value": "inactive"}, {"measurement": "Activity", "setting": "[6]", "value": "inactive"}, {"measurement": "Activity", "setting": "[7]", "value": "inactive"}, {"measurement": "Activity", "setting": "[8]", "value": 100, "unit": "%"}, {"measurement": "Activity", "setting": "[9]", "value": "Tde"}, {"measurement": "Activity", "setting": "[10]", "value": "inactive"}, {"measurement": "Activity", "setting": "[11]", "value": 100, "unit": "%"}, {"measurement": "Activity", "setting": "[12]", "value": "Tde"}, {"measurement": "Activity", "setting": "[13]", "value": 100, "unit": "%"}, {"measurement": "Activity", "setting": "[14]", "value": 100, "unit": "%"}, {"measurement": "Activity", "setting": "[15]", "value": "Active"}, {"measurement": "Activity", "setting": "[16]", "value": "Active"}, {"measurement": "Activity", "setting": "[17]", "value": "Tde"}, {"measurement": "Activity", "setting": "[18]", "value": "Dose-Dependent Effect"}, {"measurement": "Activity", "setting": "[19]", "value": 100, "unit": "%"}, {"measurement": "Activity", "setting": "[20]", "value": "Active"}]}]}
